Experimental data reported in ChEMBL document CHEMBL1125733, “Fluoronaphthyridines and -quinolones as antibacterial agents. 3. Synthesis and structure-activity relationships of new 1-(1,1-dimethyl-2-fluoroethyl), 1-[1-methyl-1-(fluoromethyl)-2-fluoroethyl], and 1-[1,1-(difluoromethyl)-2-fluoroethyl] substituted derivatives” (J Med Chem, 1991).
≈ marks a conversion by molar mass, not a printed value.

Key:
Staphylococcus aureus [1] = assay: In vitro antibacterial activity (minimum inhibitory concentration, MIC) against Staphylococcus aureus A 9537.; assay type: functional
Escherichia coli [2] = assay: In vitro antibacterial activity against Escherichia coli A 15119; assay type: functional
Mus musculus [3] = organism: Mus musculus; conditions: in vivo, po, 40 mg/kg
Proteus mirabilis = assay: In vitro antibacterial activity (minimum inhibitory concentration, MIC) against Proteus mirabilis A 9900; assay type: functional
Klebsiella pneumoniae = assay: In vitro antibacterial activity against Klebsiella pneumoniae A 9664; assay type: functional
in vivo [4] = conditions: mouse, po, 40 mg/kg
Pseudomonas aeruginosa [5] = assay: Compound was tested in vitro for its antibacterial activity (minimum inhibitory concentration, MIC) against Pseudomonas aeruginosa A 9843; assay type: functional
in vivo [6] = conditions: mouse, blood, po, 40 mg/kg
Enterococcus faecalis [7] = assay: In vitro antibacterial activity against Enterococcus faecalis A 9809; assay type: functional
Bacteroides fragilis = assay: Compound was tested in vitro for its antibacterial activity (minimum inhibitory concentration) against Bacteroides fragilis A 22862.; assay type: functional; conditions: A22862
Morganella morganii = assay: In vitro antibacterial activity against Morganella morganii A 15153; assay type: functional
[8] = Compound was evaluated in vivo in blood samples from the orbital sinus for its concentration after a intramuscular administration 40 mg/kg in mice; assay type: ADME, organism-based; set-up: dose 40 mg/kg, route intramuscular; conditions: mouse, im
Outline: (§1)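 Mice were dosed at 40 mg/kg, either orally with a blunt needle and syringe or intramuscularly, with separate groups for each route. Blood was drawn from the orbital sinus at 5, 15, 30, 60, 120 and 180 min. Urine was pooled over 24 h. Drug levels were measured by agar disk diffusion microbioassay with Salmonella enteritidis A9531 as the assay organism.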

Streptococcus pneumoniae = assay: In vitro antibacterial activity against Streptococcus pneumoniae A 9585; assay type: functional
Haemophilus influenzae = assay: In vitro antibacterial activity against Haemophilus influenzae A 21515; assay type: functional
[9] = Compound was evaluated in vivo in blood samples from the orbital sinus for its half life after 40 mg/kg of intramuscular administration in mice.; assay type: ADME, organism-based; set-up: dose 40 mg/kg, route intramuscular; conditions: mouse, im
Mus musculus [10] = assay: Compound was evaluated in vivo in urine sample collected over 24 hours for its concentration after 40 mg/kg intramuscular administration to mice; assay type: functional; outline: as §1
Serratia marcescens = assay: In vitro antibacterial activity (minimum inhibitory concentration) against Serratia marcescens A 20019.; assay type: functional
Staphylococcus aureus [11] = assay: In vitro antibacterial activity against Staphylococcus aureus A 24227; assay type: functional
Mus musculus [12] = assay: Compound was evaluated in vivo in urine sample collected over 24 hours for its concentration after 40 mg/kg peroral administration to mice; assay type: functional; conditions: route oral; outline: as §1
Enterobacter cloacae = assay: In vitro antibacterial activity against Enterobacter cloacae A 9656; assay type: functional
Mus musculus [13] = assay: Compound was evaluated in vivo in blood samples from the orbital sinus for its concentration using Area under the time-concentration curve after 40 mg/kg intramuscular administration to mice; assay type: ADME, organism-based; set-up: dose 40 mg/kg, route intramuscular; conditions: im; outline: as §1
Canis familiaris [14] = assay: Compound was evaluated in vivo in urine sample collected over 24 hours for its concentration after 25 mg/kg peroral administration to dogs.; conditions: route oral
Escherichia coli [15] = assay: Compound was tested for the dose to protect 50% of mice from lethal infection against Escherichia coli A 15119 after peroral administration to OF1-strain of female Swiss mice.; assay type: functional; conditions: po, read-out: PD50
Outline: (§2)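 Compounds dissolved in sterile water and given orally to female OF1 Swiss mice weighing 18-25 g, five mice per group.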

[16] = Compound was evaluated in vivo in blood samples from the orbital sinus for its concentration after an intramuscular administration of 40 mg/kg in mice; assay type: ADME, organism-based; set-up: dose 40 mg/kg, route intramuscular; conditions: mouse, im; outline: as §1
Staphylococcus aureus [17] = assay: Compound was tested for the dose to protect 50% of mice from lethal infection against Staphylococcus aureus A 9606 after peroral administration to OF1-strain of female Swiss mice.; assay type: functional; conditions: po, read-out: PD50; outline: as §2
[18] = Compound was tested for the dose to protect 50% of mice from lethal infection against Streptococcus pneumoniae after peroral administration to OF1-strain of female Swiss mice.; assay type: functional; conditions: po, read-out: PD50; outline: as §2
Pseudomonas aeruginosa [19] = assay: Compound was tested for the dose to protect 50% of mice from lethal infection against Pseudomonas aeruginosa A9843 after peroral administration to OF1-strain of female Swiss mice.; assay type: functional; conditions: po, read-out: PD50; outline: as §2
in vivo [20] = conditions: dog, po, 25 mg/kg
Enterococcus faecalis [21] = assay: Compound was tested in vitro for its antibacterial activity (minimum inhibitory concentration) against Enterococcus faecalis A 9809 (gram positive).; assay type: functional
in vivo [22] = conditions: dog, po, 25 mg/kg; remark: listed apart in the source
Canis familiaris [23] = organism: Canis familiaris; conditions: dog, in vivo, po, 25 mg/kg

| SMILES | MIC (Staphylococcus aureus [1]) [mg/L] | MIC (Escherichia coli [2]) [mg/L] | AUC (Mus musculus [3]) [µg·h/mL] | MIC (Proteus mirabilis) [mg/L] | MIC (Klebsiella pneumoniae) [mg/L] | Cmax (in vivo [4]; blood) [µg/mL] | MIC (Pseudomonas aeruginosa [5]) [mg/L] | MIC (Enterococcus faecalis [7]) [mg/L] | MIC (Bacteroides fragilis) [mg/L] | MIC (Morganella morganii) [mg/L] | MIC (Streptococcus pneumoniae) [mg/L] | MIC (Haemophilus influenzae) [mg/L] | UR (Mus musculus [10]) [%] | MIC (Serratia marcescens) [mg/L] | MIC (Staphylococcus aureus [11]) [mg/L] | UR (Mus musculus [12]) [%] | MIC (Enterobacter cloacae) [mg/L] | AUC (Mus musculus [13]) [µg·h/mL] | ED50 [18] [mg/kg] | S [µg/mL] | further results |
| --- | --- | --- | --- | --- | --- | --- | --- | --- | --- | --- | --- | --- | --- | --- | --- | --- | --- | --- | --- | --- | --- |
| CN1CCN(c2c(F)cc3c(=O)c(C(=O)O)cn(CCF)c3c2F)CC1 [FLEROXACIN] | 0.06 (≈ 0.162 µM) | 0.03 (≈ 0.0812 µM) | 23 | 0.06 (≈ 0.162 µM) | 0.13 (≈ 0.352 µM) | 12 | 2 (≈ 5.42 µM) | 8 (≈ 21.7 µM) | 1 (≈ 2.71 µM) | 0.03 (≈ 0.0812 µM) | 2 (≈ 5.42 µM) | 0.13 (≈ 0.352 µM) | 64 | 0.13 (≈ 0.352 µM) | 0.25 (≈ 0.677 µM) | 51 | 0.13 (≈ 0.352 µM) | 32 | – | – | half-life (in vivo [6]): 0.967 h; Cmax [8]: 20 µg/mL; half-life [9]: 1.02 h |
| O=C(O)c1cn(C2CC2)c2cc(N3CCNCC3)c(F)cc2c1=O [CIPROFLOXACIN] | 0.06 (≈ 0.181 µM) | – | 7 | 0.008 (≈ 0.0241 µM) | 0.06 (≈ 0.181 µM) | – | – | 0.5 (≈ 1.51 µM) | 4 (≈ 12.1 µM) | – | 0.25 (≈ 0.754 µM) | 0.03 (≈ 0.0905 µM) | 46 | 0.03 (≈ 0.0905 µM) | 0.13 (≈ 0.392 µM) | 30 | – | 21 | > 69 | – | Cmax (in vivo [4]; in vivo): 6 µg/mL; UR (Canis familiaris [14]): 17%; ED50 (Escherichia coli [15]): 0.4 mg/kg; Cmax [16]: 15 µg/mL; ED50 (Staphylococcus aureus [17]): 31 mg/kg; ED50 (Pseudomonas aeruginosa [19]): 2.6 mg/kg; Cmax (in vivo [20]): 3 µg/mL |
| CC(C)(C)n1cc(C(=O)O)c(=O)c2cc(F)c(N3CC[C@H](N)C3)nc21 | 0.004 (≈ 0.0115 µM) | 0.016 (≈ 0.0459 µM) | – | 0.13 (≈ 0.373 µM) | 0.03 (≈ 0.0861 µM) | – | 0.25 (≈ 0.718 µM) | 0.06 (≈ 0.172 µM) | 1 (≈ 2.87 µM) | 0.13 (≈ 0.373 µM) | 0.008 (≈ 0.023 µM) | – | – | 0.25 (≈ 0.718 µM) | 0.002 (≈ 0.00574 µM) | 10 | 0.03 (≈ 0.0861 µM) | – | > 25 | – | UR (Canis familiaris [14]): 9%; ED50 (Escherichia coli [15]): 1.2 mg/kg |
| CC(C)(C)n1cc(C(=O)O)c(=O)c2cc(F)c(N3CCNCC3)nc21 | 0.06 (≈ 0.172 µM) | 0.016 (≈ 0.0459 µM) | – | 0.13 (≈ 0.373 µM) | 0.03 (≈ 0.0861 µM) | – | 0.5 (≈ 1.44 µM) | 1 (≈ 2.87 µM) | 8 (≈ 23 µM) | 0.06 (≈ 0.172 µM) | 1 (≈ 2.87 µM) | 0.016 (≈ 0.0459 µM) | – | 0.06 (≈ 0.172 µM) | 0.25 (≈ 0.718 µM) | – | 0.06 (≈ 0.172 µM) | – | – | 820 | – |
| CC(C)(CF)n1cc(C(=O)O)c(=O)c2cc(F)c(N3CCNCC3)nc21.Cl | 0.25 | 0.13 | – | 0.25 | 0.25 | – | 1 | 2 | 16 | 0.13 | 0.5 | 0.13 | – | 0.25 | 0.5 | – | 0.25 | – | – | 1600 | – |
| CC(C)(C)n1cc(C(=O)O)c(=O)c2cc(F)c(N3C[C@H]4CC3CN4)cc21 | 0.5 (≈ 1.39 µM) | 0.5 (≈ 1.39 µM) | – | 4 (≈ 11.1 µM) | 0.13 (≈ 0.362 µM) | – | 0.5 (≈ 1.39 µM) | – | – | 2 (≈ 5.56 µM) | – | – | – | 4 (≈ 11.1 µM) | – | – | 0.25 (≈ 0.696 µM) | – | – | – | MIC (Enterococcus faecalis [21]): 2 mg/L (≈ 5.56 µM) |
| CC(C)(CF)n1cc(C(=O)O)c(=O)c2cc(F)c(N3CC[C@H](N)C3)cc21.CS(=O)(=O)O | 0.03 | 0.002 | 0.6 | 0.004 | 0.004 | 1 | 0.13 | 0.13 | 2 | 0.002 | 0.06 | 0.016 | 27 | 0.016 | 0.016 | 4 | 0.004 | 14 | > 50 | 370 | half-life (in vivo [22]): 7 h; UR (Canis familiaris [14]): 4.6%; ED50 (Staphylococcus aureus [17]): 26.4 mg/kg; Cmax [8]: 8 µg/mL; half-life [9]: 1.82 h; AUC (Canis familiaris [23]): 7.3 µg·h/mL; ED50 (Pseudomonas aeruginosa [19]): 23.7 mg/kg; Cmax (in vivo [20]): 0.6 µg/mL |
| CC(C)(CF)n1cc(C(=O)O)c(=O)c2cc(F)c(N3CC4C[C@@H]3CN4)nc21.Cl | 0.25 | 0.06 | 7 | 0.5 | 0.25 | 4 | 0.5 | 2 | 8 | 0.25 | 0.5 | 0.13 | – | 0.25 | 2 | – | 0.13 | 20 | 57.4 | 200 | ED50 (Escherichia coli [15]): 2.4 mg/kg; Cmax [16]: 8 µg/mL; ED50 (Staphylococcus aureus [17]): 25 mg/kg; ED50 (Pseudomonas aeruginosa [19]): 4.9 mg/kg |
